Data on 7 molecules can be found in ChEMBL document CHEMBL1122971, “Aldosterone antagonists. 1. Synthesis and biological activities of 11 beta,18-epoxypregnane derivatives” (J Med Chem, 1985).

Assay [1] concerns the target T1, Mineralocorticoid receptor (Rattus norvegicus) (UniProt P22199).
T1 sequence (whole entry): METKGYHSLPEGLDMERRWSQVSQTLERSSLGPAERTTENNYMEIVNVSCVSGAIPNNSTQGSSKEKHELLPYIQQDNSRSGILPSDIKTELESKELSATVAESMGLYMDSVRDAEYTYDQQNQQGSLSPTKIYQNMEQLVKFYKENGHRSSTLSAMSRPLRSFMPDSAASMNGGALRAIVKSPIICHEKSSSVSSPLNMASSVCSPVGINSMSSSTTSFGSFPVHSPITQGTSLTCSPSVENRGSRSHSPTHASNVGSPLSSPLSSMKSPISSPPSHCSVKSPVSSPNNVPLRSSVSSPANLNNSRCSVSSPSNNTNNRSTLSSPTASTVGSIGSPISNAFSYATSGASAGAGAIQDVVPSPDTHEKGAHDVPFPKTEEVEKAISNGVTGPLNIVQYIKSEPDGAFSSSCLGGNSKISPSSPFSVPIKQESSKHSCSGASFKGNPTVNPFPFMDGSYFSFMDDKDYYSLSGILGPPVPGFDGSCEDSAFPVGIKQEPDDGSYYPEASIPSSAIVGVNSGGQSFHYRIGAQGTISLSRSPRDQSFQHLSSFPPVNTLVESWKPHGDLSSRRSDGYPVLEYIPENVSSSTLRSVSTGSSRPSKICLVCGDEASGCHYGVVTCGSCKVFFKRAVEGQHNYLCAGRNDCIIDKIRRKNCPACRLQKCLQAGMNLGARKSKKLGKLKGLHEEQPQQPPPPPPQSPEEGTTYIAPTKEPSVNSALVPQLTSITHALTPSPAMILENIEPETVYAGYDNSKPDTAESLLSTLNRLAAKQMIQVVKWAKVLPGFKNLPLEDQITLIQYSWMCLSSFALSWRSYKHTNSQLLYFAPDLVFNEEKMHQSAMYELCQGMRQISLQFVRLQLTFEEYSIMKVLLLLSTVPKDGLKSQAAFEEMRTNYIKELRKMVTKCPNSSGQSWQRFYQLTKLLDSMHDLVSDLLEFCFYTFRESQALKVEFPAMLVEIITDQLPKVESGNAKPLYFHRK
Nature of the assay: Aldosterone (5 ug/kg) antagonist and agonist activity for urinary Na/k at 2500 ug/kg. The class given is functional. As to conditions: Urine. Put shortly: (§1)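 Male Slc:Wistar rats, 7 weeks old, bilaterally adrenalectomized 2 days before assay, kept on 0.45% NaCl. Sugar cubes replaced diet the next evening, with 6 mL 0.45% NaCl/100 g given ip that evening and again on assay morning. Aldosterone (5 μg/kg in sesame oil) or none given sc, test compound sc right after. Urinary Na and K measured by atomic absorption; Na/K reported as mean ± SE.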

The target in assay [2] is T1, Mineralocorticoid receptor (Rattus norvegicus). Nature of the assay: Relative binding affinity against mineralocorticoid receptor of rat kidney at 25 degree Centigrade. The procedure, abridged: (§2)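 Kidney cytosol from male Sprague-Dawley rats (4-8 weeks), adrenalectomized 1-2 days before, prepared in pH 7.5 phosphate buffer with DTT, sucrose and 10 mM molybdate, spun at 200000g. Incubated with competitor (0.4 nM-40 μM) and about 1 nM 3H-aldosterone for 42-48 h at 0 °C or 100-120 min at 25/26 °C. Dextran-coated charcoal separation. RBA = ratio of 50%-inhibition concentrations versus aldosterone standard (=100).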

Assay [3] has the same target. Nature of the assay: Aldosterone (5 ug/kg) antagonist and agonist activity for urinary Na/k at 0 ug/kg. The class given is functional. The following applies: Urine. Put shortly:
as §1

For assay [4] the target is unchanged. Nature of the assay: (§3) Aldosterone (0 ug/kg) antagonist and agonist activity for urinary Na/k at 0 ug/kg. As to conditions: Urine. The class given is functional. The procedure, abridged:
as §1

The target is the same in assay [5]. Nature of the assay: Relative binding affinity against mineralocorticoid receptor of rat kidney at 0 degree Centigrade. Put shortly:
as §2

Assay [6] shares this target. Nature of the assay: Aldosterone (0 ug/kg) antagonist and agonist activity for urinary Na/k at 2500 ug/kg. The assay is classed as functional. As to conditions: Urine. Put shortly:
as §1

Assay [7] shares this target. Nature of the assay: Aldosterone (5 ug/kg) antagonist and agonist activity for urinary Na/k at 2.5 ug/kg. The class given is functional. As to conditions: Urine. Put shortly: as §1
For assay [8], the target named is T2, Androgen receptor (Rattus norvegicus) (UniProt P15207).
T2 sequence (whole entry): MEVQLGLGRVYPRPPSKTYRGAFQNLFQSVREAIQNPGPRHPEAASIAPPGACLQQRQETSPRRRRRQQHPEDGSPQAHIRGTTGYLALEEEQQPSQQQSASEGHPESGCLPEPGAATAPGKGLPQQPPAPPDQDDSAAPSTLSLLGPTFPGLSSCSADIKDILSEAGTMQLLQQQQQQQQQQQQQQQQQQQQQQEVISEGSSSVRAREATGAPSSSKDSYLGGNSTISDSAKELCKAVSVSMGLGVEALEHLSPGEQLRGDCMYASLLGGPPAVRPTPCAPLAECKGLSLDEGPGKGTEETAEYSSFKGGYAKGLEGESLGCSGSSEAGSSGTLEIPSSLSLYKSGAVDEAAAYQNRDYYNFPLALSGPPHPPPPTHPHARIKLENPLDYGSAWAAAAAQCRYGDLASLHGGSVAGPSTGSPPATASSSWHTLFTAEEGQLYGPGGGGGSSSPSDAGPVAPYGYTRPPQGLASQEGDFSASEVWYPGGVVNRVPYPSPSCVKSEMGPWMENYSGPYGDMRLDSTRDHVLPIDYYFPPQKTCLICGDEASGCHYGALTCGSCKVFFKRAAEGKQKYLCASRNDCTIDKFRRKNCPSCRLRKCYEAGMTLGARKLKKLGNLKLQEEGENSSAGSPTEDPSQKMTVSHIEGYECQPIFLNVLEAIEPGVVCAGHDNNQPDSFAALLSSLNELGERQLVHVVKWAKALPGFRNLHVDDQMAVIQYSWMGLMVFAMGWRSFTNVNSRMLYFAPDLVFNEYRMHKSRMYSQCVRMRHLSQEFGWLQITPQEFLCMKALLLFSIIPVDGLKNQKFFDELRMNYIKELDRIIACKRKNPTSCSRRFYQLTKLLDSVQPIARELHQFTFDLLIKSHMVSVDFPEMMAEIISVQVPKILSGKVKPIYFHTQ
Briefly: Relative binding affinity against androgen receptor of rat prostate at 15 degree centigrade; N means negative, < 0.1. The procedure, abridged: (§4)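 Ventral prostate cytosol from rats (4-5 weeks) castrated 1 day before, prepared in pH 7.5 phosphate buffer and spun 2 h at 200000g. Incubated with competitor (0.4 nM-40 μM) and 3H-DHT or 3H-methylnandrolone for 16-20 h at 0 °C or 2 h at 15 °C. Dextran-coated charcoal separation. RBA taken against DHT standard (=100); negative means RBA <0.1%.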

The target of assay [9] is T2, Androgen receptor (Rattus norvegicus). Nature of the assay: Relative binding affinity against androgen receptor of rat prostate at 0 degree centigrade; N means negative, < 0.1. Put shortly:
as §4

For assay [10], the target named is T1, Mineralocorticoid receptor (Rattus norvegicus). Briefly: Aldosterone (5 ug/kg) antagonist and agonist activity for urinary Na/k at 25 ug/kg. The following applies: Urine. The assay is classed as functional. The procedure, abridged: as §1
For assay [11] the target is unchanged. Briefly: Aldosterone (0 ug/kg) antagonist and agonist activity for urinary Na/k at 2.5 ug/kg. The class given is functional. As to conditions: Urine. Put shortly:
as §1

Assay [12] shares this target. Briefly: Aldosterone (0 ug/kg) antagonist and agonist activity for urinary Na/k at 25 ug/kg. The assay is classed as functional. The following applies: Urine. Put shortly: as §1
Assay [13] has the same target. Briefly: Aldosterone (5 ug/kg) antagonist activity for urinary Na/k at 250 ug/kg. The following applies: Urine. The assay is classed as functional. The procedure, abridged:
as §1

Assay [14] has the same target. Nature of the assay: Relative binding affinity against mineralocorticoid receptor of rat kidney at 25 degree centigrade; value ranges from […]-[…]%.
Assay [15] has the same target. Briefly: Aldosterone (5 ug/kg) antagonist activity for urinary Na/k at 2500 ug/kg. The assay is classed as functional. The following applies: Urine. Put shortly:
as §1

For assay [16] the target is unchanged. Nature of the assay: Aldosterone (5 ug/kg) antagonist activity for urinary Na/k at 25000 ug/kg. The assay is classed as functional. The following applies: Urine. Put shortly:
as §1

For assay [17] the target is unchanged. Nature of the assay: Relative binding affinity against mineralocorticoid receptor of rat kidney at 0 degree centigrade; value ranges from […]-[…]%.
The target is the same in assay [18]. Briefly: Aldosterone (5 ug/kg) antagonist and agonist activity for urinary Na/k at 250 ug/kg. The class given is functional. As to conditions: Urine. The procedure, abridged:
as §1

Assay [19] has the same target. Nature of the assay: Aldosterone (0 ug/kg) antagonist and agonist activity for urinary Na/k at 250 ug/kg. The class given is functional. As to conditions: Urine. Put shortly:
as §1

For assay [20] the target is unchanged. Briefly: Relative binding affinity against mineralocorticoid receptor of rat kidney at 0 degree centigrade; value ranges from 36-63%. Put shortly:
as §2

The target is the same in assay [21]. The assay is described as §3. The class given is functional. The following applies: Urine. The procedure, abridged:
as §1
This is another data set of the same source.

Assay [22] has the same target. Briefly: Aldosterone (0 ug/kg) antagonist and agonist activity for urinary Na/k at 25000 ug/kg. The assay is classed as functional. As to conditions: Urine. Put shortly: as §1
Assay [23] shares this target. Briefly: Aldosterone (5 ug/kg) antagonist and agonist activity for urinary Na/k at 25000 ug/kg. The class given is functional. The following applies: Urine. The procedure, abridged:
as §1

The target is the same in assay [24]. Briefly: Aldosterone (5 ug/kg) antagonist activity for urinary Na/k at 0 ug/kg. The class given is functional. As to conditions: Urine. The procedure, abridged: as §1
The target is the same in assay [25]. Nature of the assay: Aldosterone (0 ug/kg) antagonist activity for urinary Na/k at 0 ug/kg. The class given is functional. As to conditions: Urine. The procedure, abridged:
as §1

The target is the same in assay [26]. Briefly: Agonist activity for urinary Na/k at 25000 ug/kg. The following applies: Urine. The assay is classed as functional. The procedure, abridged: as §1
Assay [27] has the same target. Nature of the assay: Agonist activity for urinary Na/k at 2500 ug/kg. The class given is functional. The following applies: Urine. The procedure, abridged:
as §1

Assay [28] shares this target. Briefly: Agonist activity for urinary Na/k at 250 ug/kg. The assay is classed as functional. The following applies: Urine. Put shortly: as §1
The target is the same in assay [29]. Briefly: Relative binding affinity against mineralocorticoid receptor of rat kidney at 0 degree centigrade; value ranges from 44-58%. The procedure, abridged: as §2

Where “and” joins values, the source holds several entries; their conditions need not be identical. Equal entries are not always repeated. Calls of active or inactive are those of the source. No cut-off for these calls is given here.

For the molecule `CC(=O)S[C@@H]1CC2=CC(=O)CCC2(C)C2C3CC4(CO3)C(CC[C@@]43CCC(=O)O3)C21` (stereo not given in full), the Activity in assay [1] is 1.6; in assay [3], 1.1; in [4] it was 7.7; in [6] it was 6.4. In addition, the values for the RBA in assay [2] and in assay [5] were 0.4% and 0.1%, respectively.
With `CC12CCC(=O)C=C1CCC1C3CCC(C(=O)CO)C34COC(C4)[C@@]12F` (stereo not given in full), the RBA is 270% in assay [2] and 320% in assay [5]. Also, the Activity stood at 1 in assay [3]; 0.7 in assay [7]; 4.8 in assay [4]; 0.1 in assay [10]; 2.8 in assay [11]; 0.3 in assay [12]. The RBA result in assay [8] and in assay [9] was “inactive” each time.
Turning to `CC(=O)S[C@@H]1CC2=CC(=O)CC[C@]2(C)[C@H]2CC[C@@]3(C)[C@@H](CC[C@@]34CCC(=O)O4)[C@H]12`, the Activity amounted to 0.93 in assay [13], 1.47 in assay [15] and 2.83 in [16]. For the same molecule, the RBA was determined as 11% in assay [14] and 2.3% in assay [17].
`CC12CCC(=O)C=C1CCC1C3CCC(C(=O)CO)C34COC(C4)[C@@H]12` (stereo not given in full): the RBA in [2] came to 32%; in [20] it was 36%. Besides, the Activity in assay [3] stood at 0.8; in [4] it was 3.5; in assay [18], 1.7; in assay [19], 1.8. Besides, in assay [9], the RBA entry is “inactive”.
Turning to `C[C@]12CCC(=O)C=C1CC[C@@H]1[C@@H]2[C@@H](O)C[C@]2(C=O)[C@@H](C(=O)CO)CC[C@@H]12`, the RBA in assay [2] and in assay [5] was 100% in each case.
Consider `CC12CCC(=O)C=C1CCC1C3CC[C@@]4(CCC(=O)O4)C34COC(C4)[C@@H]12` (stereo not given in full), for which the Activity in assay [1] is 2.4; in assay [3], 1.1 and 0.7; in assay [4] it was 3.8; in [21] it was 7.7; in assay [22], 3.8; in [23], 2.2. For the same molecule, the Activity in assay [6] is 8.8. For the same molecule, the values for the RBA in [2] and in assay [5] were 1.1% and 1.8%, respectively.
Take `CC12CCC(=O)C=C1CCC1C3CC[C@@]4(CCC(=O)O4)C34COC(C4)[C@@]12F` (stereo not given in full): the Activity in assay [1] came to 2.5; in assay [13] it was 1.33; in [24], 0.75; in assay [25], 4.07; in assay [15], 2.08; in [3], 0.4. Further, the Activity in [26] came to 1.95; in assay [4], 5.1; in assay [16] it was 2.13; in assay [27] it was 2.7; in assay [6], 3.5; in assay [28], 3.42. For the same molecule, the RBA in [2] worked out at 23%; in assay [29], 44%. Moreover, the RBA result in [8] and in assay [9] was “inactive” in each case.
